Results: ChEMBL document CHEMBL1157554, “Biomimetic synthesis and anti-HIV activity of dimeric phloroglucinols” (Bioorg Med Chem, 2010)

How the values were obtained:
[1] = test system: Human immunodeficiency virus 1; experiment: Antiviral activity against HIV1 NL4-3 infected in GFP expressing human CEM cells assessed as inhibition of viral p24 antigen production at non-toxic concentration after 7 days postinfection by ELISA; type: functional, CCRF-CEM
Method in brief: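 CEM-GFP reporter T cells infected with HIV-1 NL4.3 at MOI 0.05 and cultured with samples at the highest non-toxic concentration. Virus production was measured in culture supernatant on day 7 post-infection by p24 antigen capture ELISA.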

[2] = Cytotoxicity against GFP expressing human CEM cells after 48 to 72 hrs by MTT assay; type: cell-based, CCRF-CEM
Method in brief: (§1)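 MTT assay on uninfected CEM-GFP cells seeded at 2 × 10⁴ cells/well. Samples were added at various concentrations, with untreated or vehicle-treated controls, and incubated 48–72 h. Formazan was solubilized and absorbance read at 540 nm. Non-toxic concentrations were carried into antiviral screening. CC50 was from triplicate determinations.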

[3] = Cytotoxicity against GFP expressing human CEM cells assessed as maximal non-toxic concentration after 48 to 72 hrs by MTT assay; type: cell-based, CCRF-CEM; method in brief: as §1
[4] = biological target: Human immunodeficiency virus type 1 reverse transcriptase (Human immunodeficiency virus 1) (UniProt Q72547); experiment: Inhibition of HIV1 reverse transcriptase at 20 ug/mL by EIA
[5] = test system: Human immunodeficiency virus 1; experiment: Antiviral activity against HIV1 NL4-3 infected in GFP expressing human CEM cells assessed as inhibition of viral infection measured after 9 days postinfection by microfluorometry; type: functional, organism-based; conditions: Human immunodeficiency virus 1, NL4-3, CCRF-CEM, 216 h
Method in brief: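 CEM-GFP human CD4+ T cells, which carry an integrated LTR-driven GFP reporter, infected with HIV-1 NL4.3 at MOI 0.05. Cells were incubated with samples for up to 9 days post-infection. Infection was followed by GFP fluorescence microscopy, and screening inhibition was quantified by GFP microfluorometry. IC50 is the concentration giving 50% inhibition of infected cells (n = 3).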

[6] = biological target: Human immunodeficiency virus type 1 reverse transcriptase (Human immunodeficiency virus 1, UniProt Q72547); experiment: Inhibition of HIV1 reverse transcriptase by EIA
[7] = test system: Human immunodeficiency virus; experiment: Inhibition of HIV reverse transcriptase at 25 ug/mL

Row | inhibition [4] [%] | IC50 [5] [µM] | EC50 [6] [µM] | inhibition [7] [%] | Structure (SMILES) | inhibition (INH) [1] [%] | CC50 [2] [µM] | MNTC [3] [µM]
1 |  |  |  |  | Cc1cn([C@H]2C[C@H](N=[N+]=[N-])[C@@H](CO)O2)c(=O)[nH]c1=O [ZIDOVUDINE] | 89.75 | 24.1 | 5
2 |  |  |  |  | CC(C)CC(=O)c1c(O)c(Cc2c(O)c(C(=O)CC(C)C)c(O)c(C(=O)CC(C)C)c2O)c(O)c(C(=O)CC(C)C)c1O | 0 |  | 0.17
3 |  |  |  |  | CC(C)CC(=O)c1c(O)c(C=O)c(O)c(C(c2ccccn2)c2c(O)c(C=O)c(O)c(C(=O)CC(C)C)c2O)c1O | 26.9 |  | 15.9
4 |  |  |  |  | CC(C)CC(=O)c1c(O)c(C=O)c(O)c(C(c2ccc(OCc3ccccc3)cc2)c2c(O)c(C=O)c(O)c(C(=O)CC(C)C)c2O)c1O | 0 |  | 7.46
5 |  |  |  |  | CC(C)C(=O)c1c(O)c(Cc2c(O)c(C(=O)C(C)C)c(O)c(C(=O)C(C)C)c2O)c(O)c(C(=O)C(C)C)c1O | 0 |  | 0.09
6 | 4.61 | 0.28 |  |  | CC(C)CC(=O)c1c(O)c(C(=O)CC(C)C)c(O)c(C(c2ccccc2)c2c(O)c(C(=O)CC(C)C)c(O)c(C(=O)CC(C)C)c2O)c1O | 66.5 | 3.15 | 0.74
7 |  |  |  |  | CC(C)CC(=O)c1c(O)c(C(=O)CC(C)C)c(O)c(C(CCc2ccccc2)c2c(O)c(C(=O)CC(C)C)c(O)c(C(=O)CC(C)C)c2O)c1O | 15 |  | 0.71
8 |  |  |  |  | CC(C)CC(=O)c1c(O)c(C=O)c(O)c(Cc2c(O)c(C=O)c(O)c(C(=O)CC(C)C)c2O)c1O | 0 |  | 4.1
9 | 0 | 3.37 |  |  | CC(C)CC(=O)c1c(O)c(C(=O)CC(C)C)c(O)c(C(c2ccccn2)c2c(O)c(C(=O)CC(C)C)c(O)c(C(=O)CC(C)C)c2O)c1O | 64.7 | 38.1 | 7.39
10 |  |  |  |  | CC(=O)c1c(O)c(Cc2c(O)c(C(C)=O)c(O)c(C(C)=O)c2O)c(O)c(C(C)=O)c1O | 0 |  | 0.23
11 | 87.8 | 2.71 | 1.03 |  | CC(C)CC(=O)c1c(O)c(C(=O)CC(C)C)c(O)c(C(c2ccc(OCc3ccccc3)cc2)c2c(O)c(C(=O)CC(C)C)c(O)c(C(=O)CC(C)C)c2O)c1O | 70 | 24 | 5.75
12 |  |  |  |  | CC(C)CC(=O)c1c(O)c(C(=O)CC(C)C)c(O)c(C(c2ccco2)c2c(O)c(C(=O)CC(C)C)c(O)c(C(=O)CC(C)C)c2O)c1O | 56.8 |  | 3.75
13 | 0 | 4.09 |  |  | CC(=O)c1c(O)c(C(C)=O)c(O)c(C(c2c(O)c(C(C)=O)c(O)c(C(C)=O)c2O)C2CCCCC2)c1O | 78.5 | 58.9 | 9.73
14 | 16.2 | 6.75 |  |  | CC(=O)c1c(O)c(C(C)=O)c(O)c(C(c2ccco2)c2c(O)c(C(C)=O)c(O)c(C(C)=O)c2O)c1O | 73 | 61.2 | 15.1
15 |  |  |  |  | CC(=O)c1c(O)c(C(C)=O)c(O)c(C(c2ccc(O)cc2)c2c(O)c(C(C)=O)c(O)c(C(C)=O)c2O)c1O | 56 |  | 14.3
16 |  |  |  |  | CC(C)CC(=O)c1c(O)c(C(=O)CC(C)C)c(O)c(C(c2c(O)c(C(=O)CC(C)C)c(O)c(C(=O)CC(C)C)c2O)c2ccnc3ccccc23)c1O | 30.1 |  | 3.44
17 |  |  |  |  | CC(C)CC(=O)c1c(O)c(C(=O)CC(C)C)c(O)c(C(c2ccc3c(c2)OCO3)c2c(O)c(C(=O)CC(C)C)c(O)c(C(=O)CC(C)C)c2O)c1O | 13.9 |  | 2.77
18 | 80.5 | 18.6 | 0.47 |  | CC(=O)c1c(O)c(C(C)=O)c(O)c(C(c2c(O)c(C(C)=O)c(O)c(C(C)=O)c2O)c2ccnc3ccccc23)c1O | 71.1 | 93.4 | 35.8
19 |  |  |  |  | CC(C)CC(=O)c1c(O)c(C(=O)CC(C)C)c(O)c(C(c2ccc(O)cc2)c2c(O)c(C(=O)CC(C)C)c(O)c(C(=O)CC(C)C)c2O)c1O | 15.6 |  | 1.45
20 | 13.4 | 6.06 |  |  | CC(=O)c1c(O)c(C(C)=O)c(O)c(C(c2ccc(N(C)C)cc2)c2c(O)c(C(C)=O)c(O)c(C(C)=O)c2O)c1O | 60.6 | 22.1 | 9.07
21 |  |  |  | 90 | COc1c(C)c(O)c(C(C)=O)c(O)c1Cc1c(O)c(CC=C(C)C)c(O)c(C(C)=O)c1O |  |  | 
22 |  |  |  |  | CC(=O)c1c(O)c(C(C)=O)c(O)c(C(CCc2ccccc2)c2c(O)c(C(C)=O)c(O)c(C(C)=O)c2O)c1O | 16 |  | 1.87
23 |  |  |  |  | CCC(c1c(O)c(C(C)=O)c(O)c(C(C)=O)c1O)c1c(O)c(C(C)=O)c(O)c(C(C)=O)c1O | 17.5 |  | 2.17
